Assays:
Type in all cases: cell-based
[1] = tested on: Gαq/11; experiment: IP1 accumulation assay; settings: CHO-M1 cells, mean ± SEM (n = 3)
[2] = tested on: MP41 cells (GNA11 Q209L mutation); experiment: Cell proliferation inhibition assay; settings: MP41, 72 h, read-out: Antiproliferation (IC50, μmol/L) MP41
Method in brief: (§1)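 Uveal melanoma cells were grown in RPMI-1640 with 10% FBS at 37 °C, 5% CO2. They were resuspended at 3 × 10^3 cells/mL, seeded and left overnight. Cells were exposed to a concentration series of test compound for 72 h. CCK-8 was added for 2–4 h and absorbance read at 450 nm. IC50 values were fitted from the curves and reported as mean ± SEM, n = 3.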

[3] = tested on: 92.1 cells (GNAQ Q209L mutation); experiment: Cell proliferation inhibition assay; settings: 72 h, read-out: Antiproliferation (IC50, μmol/L) 92.1
Method in brief: as §1

Row | Structure (SMILES) | IP1 inhibition at 10 μmol/L [1] [%] | IC50 [2] [µmol/L] | IC50 [3] [µmol/L]
1 | CC[C@H](C)[C@H](N)C(=O)N1CCn2cc(C3CCC(C)(C)CC3)nc2[C@@H]1CC1CCCCC1 [GQ232] | 10.9 ± 0.7 | 19.8 ± 0.1 | 16.1 ± 1
2 | N=C(N)NCCC[C@H](N)CN1CCn2cc(-c3ccccc3)nc2[C@@H]1CC1CCCCC1 [GQ255] | 27.7 ± 6.7 | > 40 | > 40
3 | CC[C@H](C)[C@H](N)C(=O)N1CCn2cc(-c3nccs3)nc2[C@@H]1CC1CCCCC1 [GQ226] | 29.5 ± 3.0 | > 40 | > 40
4 | CC(C)C[C@H](N)CN1CCn2cc(-c3ccccc3)nc2[C@@H]1CC1CCCCC1 [GQ237] | 43.0 ± 3.3 | 4 ± 1.3 | 5.8 ± 0.1
5 | CC(C)[C@@H]1c2nc(-c3ccccc3)cn2CCN1C[C@@H]1CCCN1C [GQ265] | 13.5 ± 0.5 | > 40 | > 40
6 | CCc1cn2c(n1)[C@H](CC1CCCCC1)N(C(=O)[C@@H](N)[C@@H](C)CC)CC2 [GQ235] | 22.3 ± 1.3 | > 40 | > 40
7 | N[C@@H](Cc1c[nH]cn1)CN1CCn2cc(-c3ccccc3)nc2[C@@H]1CC1CCCCC1 [GQ259] | 36.3 ± 0.9 | 5.8 ± 0.6 | 10.7 ± 0.8
8 | NCCC[C@H](N)CN1CCn2cc(-c3ccccc3)nc2[C@@H]1CC1CCCCC1 [GQ253] | 32.4 ± 1.0 | 9.2 ± 0.6 | 9.7 ± 0.4
9 | CC(C)(C)[C@H](N)CN1CCn2cc(-c3ccccc3)nc2[C@@H]1CC1CCCCC1 [GQ243] | 41.6 ± 5.8 | 5.7 ± 0.7 | 9.6 ± 0.7
10 | N[C@@H](CCO)CN1CCn2cc(-c3ccccc3)nc2[C@@H]1CC1CCCCC1 [GQ250] | 41.8 ± 2.7 | 6.9 ± 1 | 10.4 ± 0.2
11 | N[C@H](CS)CN1CCn2cc(-c3ccccc3)nc2[C@@H]1CC1CCCCC1 [GQ246] | 40.4 ± 7.0 | 14.9 ± 0.8 | 15.8 ± 1
12 | CC[C@H](N)CN1CCn2cc(-c3ccccc3)nc2[C@@H]1CC1CCCCC1 [GQ241] | 31.3 ± 9.0 | 5.9 ± 0.5 | 6.6 ± 0.2
13 | N[C@@H](Cc1c[nH]c2ccccc12)CN1CCn2cc(-c3ccccc3)nc2[C@@H]1CC1CCCCC1 [GQ257] | 33.2 ± 1.3 | 6 ± 0.3 | 9.6 ± 0.5
14 | CC[C@H](C)[C@H](N)C(=O)N1CCn2cc(-c3ccco3)nc2[C@@H]1CC1CCCCC1 [GQ223] | 16.6 ± 1.2 | > 40 | > 40
15 | CN1CCC[C@H]1CN1CCn2cc(-c3ccccc3)nc2[C@@H]1C1CCCCC1 [GQ267] | 8.9 ± 0.8 | > 40 | > 40
16 | NCCCC[C@H](N)CN1CCn2cc(-c3ccccc3)nc2[C@@H]1CC1CCCCC1 [GQ254] | 44.2 ± 0.3 | 8 ± 0.6 | 11.2 ± 0.7
17 | CSCC[C@H](N)CN1CCn2cc(-c3ccccc3)nc2[C@@H]1CC1CCCCC1 [GQ247] | 44.5 ± 3.4 | 5.6 ± 0.2 | 6 ± 0.3
18 | C[C@H](N)CN1CCn2cc(-c3ccccc3)nc2[C@@H]1CC1CCCCC1 [GQ239] | 50.2 ± 5.2 | 6 ± 0.6 | 11.6 ± 0.6
19 | CC[C@H](C)[C@H](N)CN1CCn2cc(-c3ccccc3)nc2[C@@H]1CC1CCCCC1 [GQ236] | 48.4 ± 2.4 | 10.1 ± 0.2 | 9.3 ± 0.5
20 | CC[C@H](C)[C@H](N)C(=O)N1CCn2cc(C3=CCCCC3)nc2[C@@H]1CC1CCCCC1 [GQ228] | 24.8 ± 1.5 | 11 ± 0.1 | 19 ± 0.6
21 | CC(C)[C@H]1c2nc(-c3ccccc3)cn2CCN1C[C@@H]1CCCN1C [GQ264] | 5.9 ± 1.1 | > 40 | > 40
22 | CC(C)[C@H](N)CN1CCn2cc(-c3ccccc3)nc2[C@@H]1CC1CCCCC1 [GQ238] | 34.4 ± 1.7 | 6.2 ± 0.7 | 7.3 ± 0.7
23 | N[C@@H](CCCO)CN1CCn2cc(-c3ccccc3)nc2[C@@H]1CC1CCCCC1 [GQ251] | 51.2 ± 4.9 | 7.4 ± 0.8 | 12.6 ± 0.7

Row | Structure (SMILES) | IP1 inhibition at 10 μmol/L [1] [%] | IC50 [2] [µmol/L] | IC50 [3] [µmol/L]
24 | N[C@@H](Cc1ccccc1)CN1CCn2cc(-c3ccccc3)nc2[C@@H]1CC1CCCCC1 [GQ258] | 48.3 ± 6.5 | 7.9 ± 1.5 | 11.6 ± 1.4
25 | CC[C@H](C)[C@H](N)C(=O)N1CCn2cc(C3CCNCC3)nc2[C@@H]1CC1CCCCC1 [GQ230] | 13.7 ± 0.6 | > 40 | > 40
26 | c1ccc(-c2cn3c(n2)[C@H](CC2CCCCC2)N(C[C@@H]2CCCCN2)CC3)cc1 [GQ261] | 27.0 ± 5.1 | 6.2 ± 0.8 | 11 ± 0.5
27 | c1ccc(-c2cn3c(n2)[C@H](CC2CCCCC2)N(C[C@@H]2CCCN2)CC3)cc1 [GQ260] | 53.4 ± 7.0 | 6.7 ± 0.6 | 11.6 ± 1.2
28 | CC[C@H](C)[C@H](N)C(=O)N1CCn2cc(C3CCCCC3)nc2[C@@H]1CC1CCCCC1 [GQ227] | 18.4 ± 0.9 | 21.2 ± 0.5 | 21.6 ± 0.6
29 | CC[C@H](C)[C@H](N)C(=O)N1CCn2cc(C3CCOCC3)nc2[C@@H]1CC1CCCCC1 [GQ231] | 20.6 ± 2.1 | > 40 | > 40
30 | NCCN1CCn2cc(-c3ccccc3)nc2[C@@H]1CC1CCCCC1 [GQ240] | 22.5 ± 4.2 | 7.4 ± 0.3 | 9.6 ± 0.6
31 | C[C@H](O)[C@H](N)CN1CCn2cc(-c3ccccc3)nc2[C@@H]1CC1CCCCC1 [GQ249] | 44.1 ± 3.0 | 5.8 ± 0.6 | 11.4 ± 0.3
32 | N[C@@H](Cc1ccc(O)cc1)CN1CCn2cc(-c3ccccc3)nc2[C@@H]1CC1CCCCC1 [GQ256] | 47.6 ± 5.0 | 9 ± 1.2 | 8.7 ± 0.7
33 | CC[C@H](C)[C@H](N)C(=O)N1CCn2cc(C(C)C)nc2[C@@H]1CC1CCCCC1 [GQ234] | 10.8 ± 1.4 | > 40 | > 40
34 | CC[C@H](C)[C@H](N)C(=O)N1CCn2cc(C3CCC(F)(F)CC3)nc2[C@@H]1CC1CCCCC1 [GQ233] | 22.2 ± 1.9 | > 40 | > 40
35 | N[C@H](CO)CN1CCn2cc(-c3ccccc3)nc2[C@@H]1CC1CCCCC1 [GQ248] | 49.7 ± 9.5 | 7.9 ± 0.7 | 10.9 ± 0.5
36 | CCC[C@H](N)CN1CCn2cc(-c3ccccc3)nc2[C@@H]1CC1CCCCC1 [GQ242] | 41.0 ± 6.0 | 5 ± 0.1 | 4.7 ± 0.4
37 | N[C@@H](CC1CCCCC1)CN1CCn2cc(-c3ccccc3)nc2[C@@H]1CC1CCCCC1 [GQ244] | 45.8 ± 10.5 | 5.6 ± 0.3 | 9 ± 1.3
38 | CC[C@H](C)[C@H](N)C(=O)N1CCn2cc(-c3ccccn3)nc2[C@@H]1CC1CCCCC1 [GQ220] | 20.8 ± 1.1 | > 40 | > 40
39 | NCC[C@H](N)CN1CCn2cc(-c3ccccc3)nc2[C@@H]1CC1CCCCC1 [GQ252] | 35.9 ± 7.3 | 5.2 ± 0.7 | 3.5 ± 0.3
40 | CC[C@H](C)[C@H](N)C(=O)N1CCn2cc(-c3ccoc3)nc2[C@@H]1CC1CCCCC1 [GQ224] | 31.5 ± 6.0 | > 40 | > 40
41 | N[C@H](CN1CCn2cc(-c3ccccc3)nc2[C@@H]1CC1CCCCC1)C1CCCCC1 [GQ245] | 46.8 ± 8.6 | 5 ± 0.3 | 5.7 ± 0.1
42 | CC[C@H](C)[C@H](N)C(=O)N1CCn2cc(-c3cccs3)nc2[C@@H]1CC1CCCCC1 [GQ225] | 28.7 ± 1.6 | 25.3 ± 0.9 | 18.8 ± 1.7
43 | CC[C@H](C)[C@H](N)C(=O)N1CCn2cc(-c3cccnc3)nc2[C@@H]1CC1CCCCC1 [GQ221] | 20.0 ± 0.6 | > 40 | > 40
44 | CC[C@H](C)[C@H](N)C(=O)N1CCn2cc(-c3ccncc3)nc2[C@@H]1CC1CCCCC1 [GQ222] | 27.0 ± 5.2 | > 40 | > 40
45 | CC[C@H](C)[C@H](N)C(=O)N1CCn2cc(C3CCCC3)nc2[C@@H]1CC1CCCCC1 [GQ229] | 15.8 ± 1.8 | > 40 | > 40
46 | CC(C)C[C@@H]1c2nc(-c3ccccc3)cn2CCN1C[C@@H]1CCCN1C [GQ266] | 17.5 ± 1.1 | > 40 | > 40

— article PMC9366314 (Acta Pharmaceutica Sinica. B, 2022)
